Legend:
Adenosine deaminase = target: T1, Adenosine deaminase (Bos taurus, UniProt P56658); test: inhibitory activity against Adenosine deaminase
T1 sequence (P56658 whole entry): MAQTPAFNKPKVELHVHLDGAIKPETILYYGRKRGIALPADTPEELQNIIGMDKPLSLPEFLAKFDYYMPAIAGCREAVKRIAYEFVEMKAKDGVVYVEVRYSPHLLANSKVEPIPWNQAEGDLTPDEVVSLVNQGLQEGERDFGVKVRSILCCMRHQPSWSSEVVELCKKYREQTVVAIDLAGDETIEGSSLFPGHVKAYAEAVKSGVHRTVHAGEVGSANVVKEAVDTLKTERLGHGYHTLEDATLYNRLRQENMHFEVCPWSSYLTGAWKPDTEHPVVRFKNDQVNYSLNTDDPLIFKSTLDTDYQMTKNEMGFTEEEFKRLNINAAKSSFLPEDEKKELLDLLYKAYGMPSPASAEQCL
In short: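 Adenosine deaminase (calf intestinal mucosa, type VIII) at 37 °C in 50 mM phosphate pH 7.5. Substrate tests used 20–80 μM nucleoside and 0.01–1 unit enzyme, with HPLC product analysis. Inhibition was read by UV spectrometry with adenosine 20–100 μM. Ki was taken from Lineweaver–Burk plots assuming competitive inhibition.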

[1] = Half life of the compound; format: ADME
In short: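 Deamination by calf intestinal mucosa adenosine deaminase (type VIII) at 37 °C in 50 mM phosphate buffer pH 7.5. Substrate 20–80 μM with 0.01–1 unit of enzyme depending on substrate. Conversion followed over time by HPLC on C-18 with a phosphate pH 6 / acetonitrile gradient, which also confirmed the deaminated nucleoside as sole product.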

SMILES	Ki (Adenosine deaminase)	half-life [1]
Nc1ncnc2c1ncn2[C@H]1CC[C@@H](CO)O1	120 µM	
Nc1ncnc2c1ncn2[C@H]1C=C[C@@H](CO)O1		74.4 h
